An excerpt weighted towards active compounds, which were near 2.1% of everything screened.
PKA-R2B activ – PKA-R2B complex activation | activation, % at 11.4 µM | P22694+P31323 | PKA-R2B holoenzyme dissociation, Cy5-IP20 fluorescence polarization; R2B truncated from residue 108, S112A mutant; 0% DMSO only, 100% 113 µM cGMP | 340,000 tested, 0.079% active;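 active = activation above a cutoff set at the mean over all compounds plus 3 SD, cut at about 18% in these data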;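 also: higher means more holoenzyme dissociation and a rise in polarization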
SR-BI HDL uptake – inhibitors of mouse SR-BI mediated HDL lipid uptake; ldlA[mSR-BI] CHO cells, DiI-HDL uptake fluorescence, 3 h; inhibition, % at 12.5 µM; AID 488896; Q61009; 320,000 tested, 0.96% active;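 active = mean replicate inhibition of at least 70% and a set share of replicates each scoring 70 or more; inconclusive = meets just one of the two criteria; inactive = fails both criteria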
Target sequence (Q61009 whole entry, looked up): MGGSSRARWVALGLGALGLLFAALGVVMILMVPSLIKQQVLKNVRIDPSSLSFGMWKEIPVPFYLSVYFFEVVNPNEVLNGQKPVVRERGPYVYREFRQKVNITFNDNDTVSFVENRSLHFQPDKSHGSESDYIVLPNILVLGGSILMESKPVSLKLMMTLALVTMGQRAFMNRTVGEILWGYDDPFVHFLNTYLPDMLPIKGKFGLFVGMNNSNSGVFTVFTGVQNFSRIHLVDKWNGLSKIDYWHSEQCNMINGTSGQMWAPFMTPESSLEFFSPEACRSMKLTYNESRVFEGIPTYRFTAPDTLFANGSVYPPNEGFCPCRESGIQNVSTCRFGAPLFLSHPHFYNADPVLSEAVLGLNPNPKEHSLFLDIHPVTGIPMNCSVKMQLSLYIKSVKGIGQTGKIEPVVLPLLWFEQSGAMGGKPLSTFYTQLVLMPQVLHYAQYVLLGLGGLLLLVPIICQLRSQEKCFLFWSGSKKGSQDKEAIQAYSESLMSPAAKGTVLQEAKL
dFosB activator – activators of mouse delta FosB homodimer | activation, % at 25 µM | purified delta FosB, TAMRA-CDK5 oligo fluorescence polarization; percent of positive-control signal above neutral wells | 340,000 tested, 0.99% active | P13346;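 active = mean activation above about 17%, with every replicate also reaching it, limit read from the data, passing the limit was not always enough; inconclusive = only one of the two conditions met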
SR-BI uptake up – SR-BI HDL lipid transfer activation; AID 504775; CHO ldlA[mSR-BI] cells, DiI-HDL uptake fluorescence, 3 h; 100 = double the neutral-control signal; 320,000 tested, 0.096% active; activation, % at 12.5 µM;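 active = mean replicate activation of at least 60% and every replicate at or above 60%; inconclusive = mean or all-replicate condition met, but not both; inactive = mean below 60% and not all replicates reaching 60%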
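Material: SR-BI-overexpressing, LDLR-lacking CHO cells | Dosing: Single compound concentration, delivered by pin transfer | Probe or stimulus: Labelled HDL, 10 µg/mL | Signal: Bottom-read cell fluorescence after medium removal, ex 550/em 595 nm | Schedule: 3 h, 37 °C | Evaluation: HDL uptake via cellular fluorescence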
PKA-R1A activ – PKA-R1A complex activation; PKA-R1A dissociation, Cy5-IP20 fluorescence polarization; scaled: DMSO 0%, 113 µM cGMP 100%; activation, % at 11.4 µM; 340,000 tested, 0.083% active; AID 504707;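 active = percent activation above the mean of all tested compounds plus 3 SD, cut at about 19% in these data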;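 also: higher means more PKAc released from R1A so a rise in polarization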
CDK5 p35 inh – inhibitors of human CDK5/p35 kinase. inhibition, % at 10 µM. 330,000 tested, 0.01% active. Recombinant CDK5/p35, ADP-Glo luminescence, 60 min. Q00535+Q15078. AID 488839;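 active = highest replicate inhibition of at least 50% and at least 75% of replicates reaching 50%; inconclusive = only one of the two criteria met; inactive = both criteria failed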
Numbers stand for hits; 0 = inactive; ? = inconclusive; - = not tested or not shown; ! = a repeat was not active.

SMILES | PKA-R2B activ | SR-BI HDL uptake | dFosB activator | SR-BI uptake up | PKA-R1A activ | CDK5 p35 inh
Cc1nn(-c2nccs2)c2c1C(=O)CC(C)(C)C2Br (stereo not drawn) | 0 | 0 | 0 | 0 | 0 | 56
CC(=O)NC(Cc1ccc(F)cc1)C(=O)NC1CCN(C(=O)Nc2ccccc2C)CC1 (stereo not drawn) | 0 | 0 | 0 | 0 | 0 | 0
NC(=NCCCCCCN=C(N)/N=C(\N)Nc1ccc(Cl)cc1)/N=C(\N)Nc1ccc(Cl)cc1 | 0 | 0 | 0 | 92! | 0 | 0
O=C(N/N=C/c1c(O)ccc2ccccc12)c1cccc(C(F)(F)F)c1 | 0 | 137 | 0 | 0 | 0 | 0
CCOc1ccccc1C(=O)NCC(=O)OCCOc1cccc(Cl)c1 | 0 | 0 | 0 | 0 | 0 | 0
COc1ccc2c(c1)[nH]c1c(=O)n(/N=C/c3ccc(OC)c(CN4CCCCC4)c3)cnc12 | 0 | 0 | 74 | 0 | 0 | 0
COc1ccc2c(C)nc(Nc3nc(-c4ccccc4)cc(=O)[nH]3)nc2c1 | 0 | 78 | 0 | 0 | 0 | 0
CCOC(=O)N1CCN(CC(=O)Nc2ccc(OC)cc2)CC1 | 0 | 0 | 0 | 0 | 0 | 0
CC(=O)c1ccc(NC(=O)CN2C(=O)/C(=C/C=C/c3ccccc3)SC2=S)cc1 | 0 | 71.7 | 0 | 0 | 0 | 0
Nc1nc(SCC(=O)c2c(N)n(C3CC3)c(=O)[nH]c2=O)n[nH]1 | 0 | 0 | 0 | 0 | 0 | 0
COc1ccc(NC(=S)NCCc2ccccc2)c(C)c1 | 0 | 0 | 0 | 0 | 0 | 0
CCC(=O)N1CCN(c2ccccc2NC(=S)NC(=O)c2cccc([N+](=O)[O-])c2)CC1 | 0 | 70 | 0 | 0 | 0 | 0
CCCNC(=O)COc1ccc2c(=O)c(Oc3ccccc3F)coc2c1 | 0 | 0 | 0 | 0 | 0 | 0
CC(=O)c1cccc(NC(=O)NNC(=O)c2ccc3ccccc3c2)c1 | 0 | 0 | 0 | 0 | 0 | 0
CCOc1ccc(CCNC(=O)CCCn2c(=O)c3cccn3c3cccnc32)cc1OCC | 0 | 76 | 0 | 0 | 0 | 0
O=C(Nc1ccc2c(c1)CN(Cc1ccccc1O)CC2)C1CCCO1 (stereo not drawn) | 0 | 0 | 0 | 0 | 0 | 0
COc1cccc(C(=O)NC(=S)Nc2ccccc2N2CCCC2)c1 | 0 | 85 | 0 | 0 | 0 | 0
CCN(CC)C(=O)c1sc(NC(=O)c2cccc([N+](=O)[O-])c2)c(C#N)c1C | 0 | 0 | 0 | 0 | 0 | 0
CC[N+](CC)(CC)CCCCOc1ccc2c(c1)C(=O)c1cc(OCCCC[N+](CC)(CC)CC)ccc1-2 | 0 | 0 | 55 | 0 | 0 | 0
Cc1ccc(Nc2c(-c3ccccn3)nc3cc(C)ccn23)cc1 | 0 | 0 | 21 | 0 | 0 | 0
CCOc1ccccc1Nc1nnc(SCC(=O)N(C)C2CCS(=O)(=O)C2)s1 (stereo not drawn) | 0 | 75.2 | 0 | 0 | 0 | 0
CC(C)(C)c1ccc(C(=O)NCCC(=O)Nc2ccc3c(c2)OCCO3)cc1 | 0 | 0 | 0 | 0 | 0 | 0
O=C(O)c1ccc(Cn2cnc3scc(-c4ccccc4)c3c2=O)cc1 | 0 | 0 | 0 | 0 | 0 | 0
COc1ccc(-n2c(-c3ccc(Cl)cc3)c[n+]3c2CCc2ccccc2-3)cc1 | 0 | 0 | 0 | 0 | 0 | 0
Cc1ccc(-n2nc(C)cc2Nc2ncc(Cl)cc2Cl)cc1 | 0 | 81.5 | 0 | 0 | 0 | 0
SMILES | PKA-R2B activ | SR-BI HDL uptake | dFosB activator | SR-BI uptake up | PKA-R1A activ | CDK5 p35 inh
Cc1cc(NC(=O)COC(=O)[C@H](Cc2ccccc2)NC(=O)c2ccco2)no1 | 0 | 0 | 0 | 0 | 0 | 0
CCc1ccc(NC(=O)CC2C(=O)N(c3cccc(OC)c3)C(=O)N2CCOC)cc1 (stereo not drawn) | 0 | 0 | 0 | 310 | 0 | 0
CCOC(=O)c1c(C)[nH]c(C)c1C(=O)COC(=O)c1cccc(C)c1O | 0 | 0 | 0 | 0 | 0 | 0
CC1=NN(S(=O)(=O)c2ccc(Cl)cc2Cl)C(=O)c2ccccc2O1 | 0 | - | 0 | - | 0 | 0
CCOC(=O)c1sc(NN=C(C(=O)OC)C(=O)OC)c(C(=O)OCC)c1C | 0 | 74 | 0 | 0 | 0 | 0
COc1ccc(-n2cc(-c3ccccc3)c3c(N4CC(C)OC(C)C4)ncnc32)cc1 (stereo not drawn) | 0 | 76 | 0 | 0 | 0 | 0
CCOc1ccc(-n2cc(C(=O)NC(C)C)c3cc(OC)c(OC)cc3c2=O)cc1 | 0 | 0 | 0 | 0 | 0 | 0
CC(=O)Nc1ccc(/C(C)=N/Nc2nc(Nc3ccccc3)nc(N3CCOCC3)n2)cc1 | 0 | 85 | 0 | 0 | 0 | 0
COc1cc(/C=C(\C#N)C(=O)Nc2ccc(SC(F)F)cc2)cc(OC)c1OC | 0 | 86 | 0 | 0 | 0 | 0
S=C(NCc1ccc(Cl)cc1)NCc1ccco1 | 0 | 0 | 0 | 0 | 0 | 0
CCOc1ccc(-n2cc(-c3ccccc3)c3c(N4CCOCC4)ncnc32)cc1 | 0 | 82 | 0 | 0 | 0 | 0
CCC(=O)N1CCN(c2ccccc2NC(=O)c2ccc(-c3cccc([N+](=O)[O-])c3)o2)CC1 | 0 | 76 | 0 | 0 | 0 | 0
COc1ccccc1NC(=O)Nc1nc(CC(=O)Nc2cccc(F)c2)cs1 | 0 | 0 | 0 | 0 | 0 | 0
CCN1CCN(C(=O)c2ccc3c(c2)c(C)c(C)n3Cc2ccccc2)CC1 | 0 | 0 | 0 | 0 | 0 | 0
Cc1ccc2sc(NC(=O)c3cccc(N4C(=O)CCC4=O)c3)nc2c1C | 0 | 94.4 | 0 | 0 | 0 | 0
COc1ccc(Cl)cc1NC(=O)C1Cc2ccccc2CN1S(C)(=O)=O (stereo not drawn) | 0 | 0 | 0 | 0 | 0 | 0
Cc1ccc(-c2cc(C(=O)N/N=C\c3cnn(C)c3C)c3ccccc3n2)cc1C | 0 | 96 | 0 | 0 | 0 | 0
COC(=O)C1(C)NC(=O)c2ccccc2N1 (stereo not drawn) | 0 | 0 | 0 | 0 | 0 | 0
CCOc1ccc(CCN2C(=O)c3ccc(C(=O)O)cc3C2=O)cc1OCC | 0 | 0 | 0 | 0 | 0 | 0
COc1ccc(NS(=O)(=O)c2cccc(C(=O)N3CCN(Cc4cc(OC)ccc4OC)CC3)c2)cc1 | 0 | 74 | 0 | 0 | 0 | 0
CCn1cc(CNC(=O)c2cc(-c3cc(OC)ccc3OC)nc3ccccc23)c(C)n1 | 0 | 78 | 0 | 0 | 0 | 0
CCc1cc(Cn2nc(-c3ccccc3)cc2C(=O)NCc2ccccc2OC)on1 | 0 | 0 | 0 | 0 | 0 | 0
C[C@]12CCC(O)CC1=CCC1C2CC[C@]2(C)/C(=N\NC(N)=S)CCC12 (stereo partly drawn) | 0 | 90.4 | 0 | 0 | 0 | 0
CC1(C)Cc2c(c(N3CCCC3)nc3sc(C(=O)Nc4ccccc4)c(N)c23)CO1 | 0 | 76 | 0 | 0 | 0 | -
COc1cc(OC)c(NS(=O)(=O)c2ccc3c(c2)NC(=O)CO3)cc1Cl | 0 | 0 | 0 | 0 | 0 | 0
CC(=O)N1CCN(CCN2C(C)=CC(=C(C#N)C#N)C=C2C)CC1 | 0 | 0 | 0 | 0 | 0 | 0
CCOc1ccccc1C(=O)Nc1cc(Cl)ccc1O | 0 | 86.0 | 0 | 0 | 0 | 0

Screening results from PubChem.
